Data taken from ChEMBL document CHEMBL3774319, “Novel indole sulfides as potent HIV-1 NNRTIs” (Bioorg Med Chem Lett, 2016).

Columns and labels:
[1] = tested on: Human immunodeficiency virus 1; assay: Antiretroviral activity against HIV-1 infected in HEK293T cells assessed as inhibition of viral replication by single-cycle assay; assay type: functional, organism-based; details: Human immunodeficiency virus 1, HEK-293T
Outline: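 In vitro single-cycle, non-replicative phenotypic anti-HIV-1 assay; IC50 values derived from it.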

[2] = Cytotoxicity against HEK293T cells by MTT assay; assay type: cell-based, HEK-293T; details: human
Outline: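 HEK293T cells read out with a tetrazolium-based colorimetric assay to give toxicity values.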

[3] = Stability in ethanol solution containing sulfuric acid assessed as compound degradation at 0.10 mmol measured within 2 hrs by HPLC method; assay type: physicochemical

| Compound | IC50 [1] [µM] | CC50 [2] [µM] | Stability [3] |
| --- | --- | --- | --- |
| CCOC(=O)c1[nH]c2ccc(Cl)cc2c1C(OC)c1cccc(Cl)c1 (racemic) | 0.033 | 26.8 |  |
| CSC(c1ccccc1)c1c[nH]c2ccc(Cl)cc12 (racemic) | 9.95 | 52.7 |  |
| CCOC(=O)c1[nH]c2ccc(Cl)cc2c1C(SC)c1cccc(Cl)c1 (racemic) | 0.042 | 28.6 |  |
| CCOC(=O)c1[nH]c2ccc(Cl)cc2c1C(OC)c1cccc(Br)c1 (racemic) | 0.02 | 26.4 |  |
| CCOC(=O)c1[nH]c2ccc(Cl)cc2c1N(CC)c1ccccc1 | 1.2 | 22.8 |  |
| CCOC(=O)c1[nH]c2ccc(Cl)cc2c1C(SC)c1ccccc1 (racemic) | 0.039 | 26.1 |  |
| CCOC(=O)c1[nH]c2ccc(Cl)cc2c1C(OC)c1cccc(C)c1 (racemic) | 0.02 | 27.4 | Unstable |
| CCOC(=O)c1[nH]c2ccc(Cl)cc2c1C(SC)c1cc(C)cc(C)c1 (racemic) | 0.06 | 32 |  |
| CCOC(=O)c1[nH]c2ccc(Cl)cc2c1C(SC)c1cccc(C)c1 (racemic) | 0.038 | 29.6 | Stable |
